Laboratory results taken from the EternaBench riboswitch data.

System: MS2 coat protein
Assay: apparent Kd, MS2 coat protein; higher = weaker binding; RNA-MaP array; theophylline 2 mM where present
Method in brief: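 Green signal was scaled to red-channel RNA signal and control-cluster median Fmax, and the apparent Kd was taken as the median of filtered per-cluster binding-curve fits. The binding series used SNAP-549-labelled MS2 coat protein from 0.7 or 1.5 nM, doubling to 3 µM, on designs transcribed by stalled E. coli RNA polymerase on Illumina sequencing-chip clusters. Each series ran without and then with constant ligand in 100 mM Tris-HCl pH 7.5, 80 mM KCl, 4 mM MgCl2, BSA, DTT, yeast tRNA and Tween-20.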

[1] = designed as: OFF switch for theophylline, no ligand
[2] = ligand present: theophylline, designed as: OFF switch for theophylline
[3] = designed as: ON switch for theophylline, no ligand
[4] = ligand present: theophylline, designed as: ON switch for theophylline

Row | Sequence | apparent Kd [1] [nM] | apparent Kd [2] [nM] | apparent Kd [3] [nM] | apparent Kd [4] [nM]
1 | CUUAUAGUAACUGAUACCAGUGUACUGACAUGAGGAUCACCCAUGUUGGGUUUUGUUGUACACCCUUGGCAGCAGAAUCUAUAAG | 69.5 | 86.6 | – | –
2 | GAGCUGAUGUAGAAAUUUUAUUUAUGAGAUACCAGUACAGAAAUGUACCCUUGGCAGCUCAUUUUUACAUGAGGAUCACCCAUGU | 12.5 | 13.8 | – | –
3 | GAUGAACUAUUUGAUACCAGACUACAUGAGGAUCACCCAUGUGAGUUUAUACUUCUGUCAGUCCCUUGGCAGCAAAUAGUUUAUC | 19.2 | 123 | – | –
4 | GAUGAACUAUUUGAUACCAGACUACAUGAGGAUCACCCAUGUGAGUUUCGUCCUCUGCCAGUCCCUUGGCAGCAAAUAGUUUAUC | 18.9 | 194 | – | –
5 | GAUGAUAUUGCAGAUACCAGACACAUGAGGAUCACCCAUGUCGCUGGGUUACUGGAUCGUGUCCCUUGGCAGCUGCGAUAUCAUC | 286 | 69.4 | – | –
6 | GAUGAUAUUGCAGAUACCAGACACAUGAGGAUCACCCAUGUCGCUGGGUUACUGGGUCGUGUCCCUUGGCAGCUGCGAUAUCAUC | 44 | 339 | – | –
7 | GCACCAGGUACGGAUACCAGACGUUGCCAAACAGGGUGACAUGAGGAUCACCCAUGUACUGUCCCUUGGCAGCCGUACCUGGUGC | 22.3 | 653 | – | –
8 | GCACCAGGUACGGAUACCAGCUAUAGGCCCAAUGGGCGACAUGAGGAUCACCCAUGUGAUGGCCCUUGGCAGCUGUACCUGGUGC | – | – | 211 | 24.1
9 | GCACGACAUGAGGAUCACCCAUGUGCAGAUACCAGUAAUGUAUAUUACCCUUGGCAGCUGAGUAGAUCUGGAGGGCUAUAGGUAA | – | – | 13.8 | 20.8
10 | GCACUACAUGAGGAUCACCCAUGUGCAGAUACCAGAGGUGUAUGCCUCCCUUGGCAGCUGAGUAGCUCUGGAGGCCUAUUGGUUU | – | – | 15 | 19.1
11 | GCUGUAAGUGCAGAUACCAGCAAGUGAUAUUUCAUAUGACAUGAGGAUCACCCAUGUAACUGCCCUUGGCAGCUGCACUUACAGC | – | – | 213 | 24.9
12 | GCUUGGGUGGCACAGCCCUGGCAGUGCGAUACCAGCACGGUAACGUGCCCUUGGCAGCGCACAUGAGGAUCACCCAUGUGGUGCG | 69.5 | 345 | – | –
13 | GGUGAUCCGUAUCACCGGAUCACCGGUGAUACCAGCAUCGAAAGAUGCCCUUGGCAGCACCAACAUGAGGAUCACCCAUGUAAUA | – | – | 165 | 26.4
14 | UAAAAUAAAAGGGUGAAGGUAUAAACAGAUACCAGCCAGAUAACUGGCCCUUGGCAGCUGAAUGACAUGAGGAUCACCCAUGUCU | – | – | 12 | 33.3
15 | UAAAUAAUCUGGGUGUAGGUAAUAACAGAUACCAGCCAGAUAACUGGCCCUUGGCAGCUGAUAACAUGAGGAUCACCCAUGUAAA | – | – | 80.5 | 224
16 | UACACAUGACAUGAUACCAGCCCAUGUGAACAUGAGGAUCACCCAUGUAUGAGGACAUGAGGCCCUUGGCAGCAUGUAUACAUGA | – | – | 10.2 | 10.2
17 | UAUAGUGUGAUGGAUACCAGCAGAGAAAACGUUUAUCCUAACAUGAGGAUCACCCAUGUAUGCCCUUGGCAGCUGUUGUGUUAUA | 31.7 | 31.8 | – | –
18 | UAUAUAUAUAUUGAUACCAGCAGAGAAAACGUUUAUCCUAACAUGAGGAUCACCCAUGUAUGCCCUUGGCAGCGGUAUAUAUAUA | 25.7 | 38 | – | –
19 | UCAUUUGAGUGAGAUGUAAGGUAUCAUGAUACCAGUAGAUAAUUAUACCCUUGGCAGCAUAACAUGAGGAUCACCCAUGUACAUG | 22.8 | 24.2 | – | –
20 | UCGUGUAUUUCGGAUACCAGUGAAAUCGAUACAUGAGGAUCACCCAUGUGAGAGGAUGUACACCCUUGGCAGCUGUCUGUAUCUG | – | – | 16.3 | 15.2
21 | UCUACAUGAGGAUCACCCAUGUGCCAUGAUACCAGACAUGAAAAUGUCCCUUGGCAGCAUGGGUAGCGCAUCCGAAAGGAUGCGU | – | – | 32.2 | 657
22 | UCUUACUAUAGUGAUACCAGACGUACAUGAGGAUCACCCAUGUUACAUUCUUGGUUAAAAGUCCCUUGGCAGCACGAUUUGUUCG | 9.28 | 9.5 | – | –
